According to paper PMC8314033 (BioImpacts : BI, 2020):

Legend:
[1] = test system: 3T3 (non-cancer immortal cell lines); experiment: In vitro cell antiproliferative test; format: cell-based; settings: 3T3, 200 µg/mL, 48 hours
Procedure, shortened: (§1)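 Cells grown in DMEM with 10% heat-inactivated FBS and penicillin-streptomycin, detached with trypsin-EDTA, and counted by trypan blue. Plated at 10 × 10³ cells/well and allowed to attach for 24 h at 37°C, 5% CO2. Exposed 48 h to isolated compounds at 1.8–200 µg/mL final, in triplicate. MTT added at 1 mg/mL final for 4 h, formazan dissolved in DMSO, and A570 read. Survival calculated as a percentage of untreated wells.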

[2] = test system: MCF7 (breast cancer cell lines); experiment: In vitro cell antiproliferative test; format: cell-based, human; settings: MCF7, 200 µg/mL, 48 hours
Procedure, shortened: as §1

[3] = Hydroxyl radical scavenging activity; settings: 5 minutes, 560 nm; standard ascorbic acid

| SMILES | % of cell survival [1] | % of cell survival [2] | Hydroxyl radical scavenging EC50 [3] |
| --- | --- | --- | --- |
| C[C@H]1[C@H](C)CC[C@]2(C(=O)O)CC[C@]3(C)C(=CC[C@@H]4[C@@]5(C)CC[C@H](O)C(C)(C)[C@@H]5CC[C@]43C)[C@H]12 [Ursolic acid, ursolic acid] | 17.58% | 8.46% |  |
| Oc1cc(O)cc(-c2cc3ccc(O)cc3o2)c1 [Moracin M] | 21.6% | 16.09% |  |
| O=C1O[C@H]([C@@H](O)CO)C(O)=C1O [ascorbic acid] |  |  | 6.58 µg/mL |
| CC(C)=CCc1c(O)cc(O)cc1-c1cc2ccc(O)c(CC=C(C)C)c2o1 [Cathafuran B, cathafuran B] | 20.58% | 8.89% |  |
